Test results reported in ChEMBL document CHEMBL1795205, “The new 5- or 6-azapyrimidine and cyanuric acid derivatives of l-ascorbic acid bearing the free C-5 hydroxy or C-4 amino group at the ethylenic spacer: CD-spectral absolute configuration determination and biological activity evaluations” (Eur J Med Chem, 2011).
Calls of active or inactive are those of the source. No cut-off for these calls is given here.

Columns and labels:
MIA PaCa-2 [1] = experiment: Induction of cell cycle arrest in human MIAPaCa2 cells assessed as accumulation at G1 phase at 5 uM after 48 hrs by flow cytometry (reference value: 44.7 +/- 7.21%); type: functional
MIA PaCa-2 [2] = experiment: Induction of cell cycle arrest in human MIAPaCa2 cells assessed as accumulation at G2/M phase at 5 uM after 48 hrs by flow cytometry (reference value: 9.35 +/- 0.92%); type: functional
MIA PaCa-2 [3] = experiment: Induction of cell cycle arrest in human MIAPaCa2 cells assessed as accumulation at S phase at 5 uM after 48 hrs by flow cytometry (reference value: 46 +/- 8.13%); type: functional
SW-620 [4] = experiment: Induction of cell cycle arrest in human SW620 cells assessed as accumulation at G2/M phase at 1 uM after 24 hrs by flow cytometry (reference value: 10.7 +/- 0.07%); type: functional
SW-620 [5] = experiment: Induction of cell cycle arrest in human SW620 cells assessed as accumulation at G1 phase at 5 uM after 24 hrs by flow cytometry (reference value: 51.6 +/- 0.07%); type: functional
SW-620 [6] = experiment: Induction of cell cycle arrest in human SW620 cells assessed as accumulation at G2/M phase at 5 uM after 24 hrs by flow cytometry (reference value: 10.7 +/- 0.07%); type: functional
SW-620 [7] = experiment: Induction of cell cycle arrest in human SW620 cells assessed as accumulation at subG1 phase at 5 uM after 24 hrs by flow cytometry (reference value: 0.37 +/- 0.36%); type: functional
SW-620 [8] = experiment: Induction of cell cycle arrest in human SW620 cells assessed as accumulation at G2/M phase at 1 uM after 48 hrs by flow cytometry (reference value: 11.9 +/- 2.33%); type: functional
SW-620 [9] = experiment: Induction of cell cycle arrest in human SW620 cells assessed as accumulation at S phase at 1 uM after 48 hrs by flow cytometry (reference value: 41.7 +/- 2.47%); type: functional
SW-620 [10] = experiment: Induction of cell cycle arrest in human SW620 cells assessed as accumulation at subG1 phase at 1 uM after 48 hrs by flow cytometry (reference value: 0.18 +/- 0.036%); type: functional
SW-620 [11] = experiment: Induction of cell cycle arrest in human SW620 cells assessed as accumulation at G2/M phase at 5 uM after 48 hrs by flow cytometry (reference value: 11.9 +/- 2.33%); type: functional
HeLa [12] = experiment: Induction of cell cycle arrest in human HeLa cells assessed as accumulation at G1 phase at 1 uM after 24 hrs by flow cytometry relative to control; type: functional
Outline: (§1)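 Cells were seeded at 3×10⁵ per well in 6-well plates and treated after overnight incubation for 24 and 48 h. They were trypsinized, washed three times in PBS, fixed in cold ethanol and stored at −20 °C. Pellets were washed twice in PBS and treated with RNase A at 37 °C for 15 min, then stained with PI for 30 min in the dark. DNA content was measured by flow cytometry.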

HeLa [13] = experiment: Induction of cell cycle arrest in human HeLa cells assessed as accumulation at S phase at 1 uM after 24 hrs by flow cytometry relative to control; type: functional; outline: as §1
HeLa [14] = experiment: Induction of cell cycle arrest in human HeLa cells assessed as accumulation at subG1 phase at 1 uM after 24 hrs by flow cytometry relative to control; type: functional; outline: as §1
HeLa [15] = experiment: Induction of cell cycle arrest in human HeLa cells assessed as accumulation at G1 phase at 5 uM after 24 hrs by flow cytometry relative to control; type: functional; outline: as §1
HeLa [16] = experiment: Induction of cell cycle arrest in human HeLa cells assessed as accumulation at G2/M phase at 5 uM after 24 hrs by flow cytometry relative to control; type: functional; outline: as §1
HeLa [17] = experiment: Induction of cell cycle arrest in human HeLa cells assessed as accumulation at S phase at 5 uM after 24 hrs by flow cytometry relative to control; type: functional; outline: as §1
HeLa [18] = experiment: Induction of cell cycle arrest in human HeLa cells assessed as accumulation at subG1 phase at 5 uM after 24 hrs by flow cytometry relative to control; type: functional; outline: as §1
HeLa [19] = experiment: Induction of cell cycle arrest in human HeLa cells assessed as accumulation at S phase at 1 uM after 48 hrs by flow cytometry relative to control; type: functional; outline: as §1
HeLa [20] = experiment: Induction of cell cycle arrest in human HeLa cells assessed as accumulation at G2/M phase at 5 uM after 48 hrs by flow cytometry relative to control; type: functional; outline: as §1
HeLa [21] = experiment: Induction of cell cycle arrest in human HeLa cells assessed as accumulation at S phase at 5 uM after 48 hrs by flow cytometry relative to control; type: functional; outline: as §1
WI-38 = experiment: Cytotoxicity against human WI38 cells assessed as inhibition of cell proliferation after 72 hrs by MTT assay; type: cell-based; conditions: WI-38, 72 h
Outline: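 Monolayer cells grown in DMEM with 10% FBS were seeded on day 0 at 3000–6000 cells/well, set by each line's doubling time. Agents were added the next step in five 10-fold dilutions (0.01–100) for 72 h, with DMSO ≤0.1% and a solvent control. MTT absorbance was converted to percentage growth versus untreated wells on the same plate. Where all PGs exceeded 50, the top concentration was reported as ">". ANOVA/Tukey, p<0.05.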

SW-620 [22] = experiment: Induction of apoptosis in human SW620 cells at 1 to 5 uM after 24 to 48 hrs by annexin V/PI staining; type: functional, cell-based
Outline: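 Cells were seeded on slides, incubated 24 h, then exposed to compound for 24 and 48 h. They were washed with PBS and binding buffer, incubated with annexin-V for 10 min, washed with binding buffer, and stained with PI.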

MIA PaCa-2 [23] = experiment: Induction of cell cycle arrest in human MIAPaCa2 cells assessed as accumulation at G1 phase at 1 uM after 24 hrs by flow cytometry (reference value: 55.4 +/- 0.01%); type: functional; outline: as §1
MIA PaCa-2 [24] = experiment: Induction of cell cycle arrest in human MIAPaCa2 cells assessed as accumulation at G2/M phase at 1 uM after 24 hrs by flow cytometry (reference value: 10.3 +/- 0.07%); type: functional
MIA PaCa-2 [25] = experiment: Induction of cell cycle arrest in human MIAPaCa2 cells assessed as accumulation at S phase at 1 uM after 24 hrs by flow cytometry (reference value: 34.3 +/- 0.07%); type: functional
MIA PaCa-2 [26] = experiment: Induction of cell cycle arrest in human MIAPaCa2 cells assessed as accumulation at G2/M phase at 5 uM after 24 hrs by flow cytometry (reference value: 10.3 +/- 0.07%); type: functional
MIA PaCa-2 [27] = experiment: Induction of cell cycle arrest in human MIAPaCa2 cells assessed as accumulation at subG1 phase at 5 uM after 24 hrs by flow cytometry (reference value: 0.32 +/- 0.009%); type: functional
MIA PaCa-2 [28] = experiment: Induction of cell cycle arrest in human MIAPaCa2 cells assessed as accumulation at G1 phase at 1 uM after 48 hrs by flow cytometry (reference value: 44.7 +/- 7.21%); type: functional
MIA PaCa-2 [29] = experiment: Induction of cell cycle arrest in human MIAPaCa2 cells assessed as accumulation at S phase at 1 uM after 48 hrs by flow cytometry (reference value: 46 +/- 8.13%); type: functional
MIA PaCa-2 [30] = experiment: Induction of apoptosis in human MIAPaCa2 cells at 1 to 5 uM after 24 to 48 hrs by annexin V-/PI staining

Question: With `Nc1ncn(C/C=C2\OC(=O)C(OCc3ccccc3)=C2OCc2ccccc2)c(=O)n1` as the compound, how does the Activity (MIA PaCa-2 [1]) read?
Answer: Its Activity is 29%.

Question: And the Activity (MIA PaCa-2 [2])?
Answer: Its Activity is 10.2%.

Question: And the Activity (MIA PaCa-2 [3])?
Answer: Its Activity is 60.9%.

Question: What about the Activity (SW-620 [4]) of the same compound?
Answer: Its Activity is 8.15%.

Question: And the Activity (SW-620 [5])?
Answer: The Activity was 24.1%.

Question: And the Activity (SW-620 [6])?
Answer: The Activity was 17.7%.

Question: What about the Activity (SW-620 [7]) of the same compound?
Answer: The Activity was 0.2%.

Question: What about the Activity (SW-620 [8]) of the same compound?
Answer: Its Activity is 17.9%.

Question: And the Activity (SW-620 [9])?
Answer: Its Activity is 58.9%.

Question: What about the Activity (SW-620 [10]) of the same compound?
Answer: Its Activity is 0.05%.

Question: What about the Activity (SW-620 [11]) of the same compound?
Answer: Its Activity is 9.2%.

Question: And the Activity (HeLa [12])?
Answer: Its Activity is 29.4%.

Question: And the Activity (HeLa [13])?
Answer: The Activity was 58.8%.

Question: What about the Activity (HeLa [14]) of the same compound?
Answer: Its Activity is 0%.

Question: What about the Activity (HeLa [15]) of the same compound?
Answer: Its Activity is 16.5%.

Question: What about the Activity (HeLa [16]) of the same compound?
Answer: The Activity was 11.5%.

Question: What about the Activity (HeLa [17]) of the same compound?
Answer: The Activity was 72.1%.

Question: And the Activity (HeLa [18])?
Answer: The Activity was 0%.

Question: And the Activity (HeLa [19])?
Answer: Its Activity is 65.6%.

Question: What about the Activity (HeLa [20]) of the same compound?
Answer: The Activity was 13.9%.

Question: What about the Activity (HeLa [21]) of the same compound?
Answer: Its Activity is 62.3%.

Question: What about the IC50 (WI-38) of the same compound?
Answer: Its IC50 is 4.67 µM.

Question: And the Activity (SW-620 [22])?
Answer: Its Activity is “inactive”.

Question: And the Activity (MIA PaCa-2 [23])?
Answer: The Activity was 55.6%.

Question: And the Activity (MIA PaCa-2 [24])?
Answer: The Activity was 14.9%.

Question: What about the Activity (MIA PaCa-2 [25]) of the same compound?
Answer: The Activity was 29.5%.

Question: What about the Activity (MIA PaCa-2 [26]) of the same compound?
Answer: Its Activity is 7.05%.

Question: What about the Activity (MIA PaCa-2 [27]) of the same compound?
Answer: Its Activity is 0.21%.

Question: What about the Activity (MIA PaCa-2 [28]) of the same compound?
Answer: Its Activity is 22.9%.

Question: And the Activity (MIA PaCa-2 [29])?
Answer: The Activity was 64.2%.

Question: And the Activity (MIA PaCa-2 [30])?
Answer: Its Activity is “inactive”.
